Among the data in BindingDB's records for PubMed 19295546 (Mayo Clinic) are IC50 values, retold here.

The term IC50 denotes the midpoint of a concentration-inhibition curve. Read a high IC50 as weaker potency in that assay.

Each structure is given as a SMILES string. Bounds are passed on as bounds.

Assay [1] addresses 3-phosphoinositide-dependent protein kinase 1 (PDPK1) (Homo sapiens) (UniProt O15530). The assay is described as follows: Inhibition of PDK1 (unknown origin).
The target of assay [2] is T1, Signal transducer and activator of transcription 5A (Homo sapiens, UniProt P42229).
T1 sequence (P42229 whole entry): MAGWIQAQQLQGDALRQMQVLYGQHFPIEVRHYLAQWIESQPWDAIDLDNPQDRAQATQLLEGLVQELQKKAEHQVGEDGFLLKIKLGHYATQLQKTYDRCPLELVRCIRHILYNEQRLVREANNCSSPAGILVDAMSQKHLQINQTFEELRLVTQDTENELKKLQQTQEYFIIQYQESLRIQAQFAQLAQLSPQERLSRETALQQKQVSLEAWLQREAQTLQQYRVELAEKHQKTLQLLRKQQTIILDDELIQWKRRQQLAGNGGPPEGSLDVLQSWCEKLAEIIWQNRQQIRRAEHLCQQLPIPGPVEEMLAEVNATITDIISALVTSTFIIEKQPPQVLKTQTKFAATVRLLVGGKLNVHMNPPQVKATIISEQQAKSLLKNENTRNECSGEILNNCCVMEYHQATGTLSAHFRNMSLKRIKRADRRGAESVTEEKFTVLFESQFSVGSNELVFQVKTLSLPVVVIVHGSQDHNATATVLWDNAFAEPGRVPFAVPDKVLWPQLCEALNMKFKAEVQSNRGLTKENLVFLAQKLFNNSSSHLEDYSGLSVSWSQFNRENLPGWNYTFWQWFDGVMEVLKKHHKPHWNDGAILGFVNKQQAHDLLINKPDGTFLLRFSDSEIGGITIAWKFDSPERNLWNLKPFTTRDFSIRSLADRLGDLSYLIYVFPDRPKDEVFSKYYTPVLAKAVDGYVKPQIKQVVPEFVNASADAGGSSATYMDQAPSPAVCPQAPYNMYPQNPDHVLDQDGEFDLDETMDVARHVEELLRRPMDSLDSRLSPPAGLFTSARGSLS
The assay is described as follows: Inhibition of STAT5 phosphorylation in human HEL cells by Western blot analysis. The method, boiled down: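 HEL cells were starved overnight in RPMI with 1% FCS, then exposed to compound for 2 h at 37 °C. Cells were lysed in RIPA buffer (50 mM HEPES pH 7.4, 150 mM NaCl, 1% Triton X-100, deoxycholate, 0.1% SDS) with protease and phosphatase inhibitors. Protein was quantified by Bradford assay and blots were developed by chemiluminescence. Membranes were stripped and reprobed for total STAT5.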
A general note: In western blotting, separated proteins are transferred to a membrane and probed.

Assay [3] has as its target Signal transducer and activator of transcription 3 (Homo sapiens, UniProt P40763). Kind of assay: Inhibition of STAT3 phosphorylation in human HEL cells by Western blot analysis.

Chain of Signal transducer and activator of transcription 3 (P40763 whole entry): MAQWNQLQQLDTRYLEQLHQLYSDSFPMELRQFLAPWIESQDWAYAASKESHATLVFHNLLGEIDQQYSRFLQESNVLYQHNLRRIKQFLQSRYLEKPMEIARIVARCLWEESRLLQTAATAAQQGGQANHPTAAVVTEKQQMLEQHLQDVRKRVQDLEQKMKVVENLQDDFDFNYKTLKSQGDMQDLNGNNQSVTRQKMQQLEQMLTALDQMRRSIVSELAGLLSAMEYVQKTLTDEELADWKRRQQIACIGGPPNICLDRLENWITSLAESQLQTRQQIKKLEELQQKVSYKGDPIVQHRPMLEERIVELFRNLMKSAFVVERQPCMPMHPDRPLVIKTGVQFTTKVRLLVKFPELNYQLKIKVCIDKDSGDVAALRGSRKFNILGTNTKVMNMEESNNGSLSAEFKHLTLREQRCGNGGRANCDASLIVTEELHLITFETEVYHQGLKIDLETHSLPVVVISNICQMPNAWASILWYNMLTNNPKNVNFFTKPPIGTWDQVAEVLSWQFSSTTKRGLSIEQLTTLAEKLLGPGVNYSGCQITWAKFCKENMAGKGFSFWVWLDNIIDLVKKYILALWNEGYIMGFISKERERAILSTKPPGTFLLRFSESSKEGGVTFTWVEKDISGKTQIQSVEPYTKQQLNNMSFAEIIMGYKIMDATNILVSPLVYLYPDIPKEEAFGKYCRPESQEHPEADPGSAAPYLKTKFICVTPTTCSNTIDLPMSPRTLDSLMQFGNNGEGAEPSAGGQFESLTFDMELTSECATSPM

`N#CCNC(=O)c1ccc(-c2ccnc(Nc3ccc(N4CCOCC4)cc3)n2)cc1` [N-(cyanomethyl)-4-(2-(4-morpholinophenylamino)pyrimidin-4-yl)benzamide]: the IC50 in assay [1] was over 1 µM; in assay [2], 0.4 µM; in assay [3], 2.5 µM.
